Experimental data published in ChEMBL document CHEMBL3091324, “The optimization of aminooxadiazoles as orally active inhibitors of Cdc7” (Bioorg Med Chem Lett, 2013).
≈ marks a conversion by molar mass, not a printed value.

Assays:
[1] = Intrinsic clearance in rat liver microsomes; assay type: ADME; details: read-out: CLH
[2] = target: Cell division cycle 7-related protein kinase (Homo sapiens, UniProt O00311); experiment: Inhibition of Cdc7-mediated MCM2 phosphorylation at Ser53 in human HCT116 cells after 14 hrs by immunostaining assay; assay type: cell-based, HCT-116
Sequence of Cell division cycle 7-related protein kinase (O00311 whole entry): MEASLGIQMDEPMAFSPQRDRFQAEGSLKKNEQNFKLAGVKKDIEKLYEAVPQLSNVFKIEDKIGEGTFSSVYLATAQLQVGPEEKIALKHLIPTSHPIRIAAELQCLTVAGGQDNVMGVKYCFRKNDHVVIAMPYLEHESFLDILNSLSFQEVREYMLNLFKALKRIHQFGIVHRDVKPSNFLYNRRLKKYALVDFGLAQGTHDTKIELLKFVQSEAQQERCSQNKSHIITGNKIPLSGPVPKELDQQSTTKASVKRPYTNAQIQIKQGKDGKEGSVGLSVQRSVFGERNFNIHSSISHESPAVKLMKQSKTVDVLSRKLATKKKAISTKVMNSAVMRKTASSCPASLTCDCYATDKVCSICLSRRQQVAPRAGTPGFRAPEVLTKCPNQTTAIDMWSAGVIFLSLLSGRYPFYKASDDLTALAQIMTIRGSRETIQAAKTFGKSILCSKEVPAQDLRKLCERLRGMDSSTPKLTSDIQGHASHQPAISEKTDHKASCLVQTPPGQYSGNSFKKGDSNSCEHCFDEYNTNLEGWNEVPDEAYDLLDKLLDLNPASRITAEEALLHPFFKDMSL

[3] = target: CDC7/DBF4 (Cell division cycle 7-related protein kinase/Activator of S phase kinase) (Homo sapiens, UniProt O00311); experiment: Inhibition of Cdc7/Dbf4 (unknown origin)-mediated MCM2 phosphorylation at Ser53 by protein A amplified luminescent proximity homogeneous assay; assay type: protein-complex assay
Sequence of CDC7/DBF4 (Cell division cycle 7-related protein kinase/Activator of S phase kinase) (Q9UBU7 whole entry): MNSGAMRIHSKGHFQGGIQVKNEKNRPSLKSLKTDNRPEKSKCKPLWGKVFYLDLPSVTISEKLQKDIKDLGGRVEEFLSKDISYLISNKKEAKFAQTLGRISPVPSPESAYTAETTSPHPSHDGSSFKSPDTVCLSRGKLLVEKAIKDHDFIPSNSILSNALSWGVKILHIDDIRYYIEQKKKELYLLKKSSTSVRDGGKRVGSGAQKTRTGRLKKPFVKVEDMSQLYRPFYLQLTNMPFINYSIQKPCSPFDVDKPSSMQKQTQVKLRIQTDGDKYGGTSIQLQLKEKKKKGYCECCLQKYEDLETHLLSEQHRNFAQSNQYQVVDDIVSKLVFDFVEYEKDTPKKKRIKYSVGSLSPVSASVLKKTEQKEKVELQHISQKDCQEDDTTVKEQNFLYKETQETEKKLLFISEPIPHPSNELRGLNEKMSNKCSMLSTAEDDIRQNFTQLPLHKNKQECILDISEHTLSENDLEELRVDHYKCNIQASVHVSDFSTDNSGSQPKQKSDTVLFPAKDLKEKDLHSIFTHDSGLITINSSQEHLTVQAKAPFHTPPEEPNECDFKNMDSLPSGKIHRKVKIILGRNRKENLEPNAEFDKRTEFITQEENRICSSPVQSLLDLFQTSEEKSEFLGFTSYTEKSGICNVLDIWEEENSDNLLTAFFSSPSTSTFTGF
Sequence of CDC7/DBF4 (Cell division cycle 7-related protein kinase/Activator of S phase kinase) (O00311 whole entry): as the sequence (O00311 whole entry) above

[4] = target: Cyclin-dependent kinase 2/cyclin E1 (Homo sapiens, UniProt P24941); experiment: Inhibition of CDK2/cyclin E (unknown origin) using ULight peptide as substrate by HTRF assay; assay type: protein-complex assay
[5] = Intrinsic clearance in human liver microsomes; assay type: ADME; details: read-out: CLH
HCT-116 = experiment: Cytotoxicity against human HCT116 cells assessed as cell viability after days by CellTiterGlo assay; assay type: functional, cell-based
Method in brief: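 HCT-116 cells exposed to compound for 4 d; cell viability IC50 determined.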

[6] = Mean residence time in rat at 2 mg/kg, iv and 2 mg/kg, po; assay type: ADME, organism-based; details: in vivo
Plasma [7] = experiment: Unbound plasma concentration in NCR/nude mouse xenografted with human HCT116 cells at 100 mg/kg, po measured at 16 hrs by LC-MS analysis; assay type: ADME, organism-based, HCT-116; design: dose 100 mg/kg, route oral; details: in vivo
Method in brief: (§1)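 Female NCR/nude mice (n = 3) dosed orally at 100 mg/kg; plasma sampled at 6 and 16 h; unbound concentration calculated from total plasma concentration and percent free fraction in mouse plasma.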

Mus musculus [8] = experiment: In vivo inhibition of Cdc7 in tumor of NCR/nude mouse xenografted with human HCT116 cells assessed as remaining Ser53 phosphorylated MCM2 level at 100 mg/kg, po measured at 16 hrs relative to control; assay type: functional, HCT-116
Method in brief: (§2)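 Female NCR/nude mice (n = 3 per group) given single oral dose of 100 mg/kg; pMCM2 levels measured at 6 and 16 h, expressed as % remaining versus vehicle control group; significance by one-way ANOVA with Dunnett's test.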

[9] = Oral bioavailability rat in 2 mg/kg; assay type: ADME, organism-based; details: in vivo
[10] = Volume of distribution at steady state in rat at 2 mg/kg, iv and 2 mg/kg, po; assay type: ADME, organism-based; details: in vivo, read-out: Vdss
[11] = target: Cyclin-dependent kinase 1/cyclin B1 (Homo sapiens, UniProt P06493); experiment: Inhibition of CDK1/cyclin B (unknown origin) by HTRF assay; assay type: protein-complex assay
Sequence of Cyclin-dependent kinase 1/cyclin B1 (P06493 whole entry): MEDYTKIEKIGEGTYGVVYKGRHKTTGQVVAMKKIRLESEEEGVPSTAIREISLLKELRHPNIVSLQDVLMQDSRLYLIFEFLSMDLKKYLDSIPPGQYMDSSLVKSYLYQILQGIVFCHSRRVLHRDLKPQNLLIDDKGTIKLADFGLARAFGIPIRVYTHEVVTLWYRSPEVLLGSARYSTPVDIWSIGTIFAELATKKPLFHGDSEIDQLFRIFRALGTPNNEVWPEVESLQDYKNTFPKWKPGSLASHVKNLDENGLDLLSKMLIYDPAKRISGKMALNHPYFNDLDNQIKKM
Sequence of Cyclin-dependent kinase 1/cyclin B1 (P14635 whole entry, further chain): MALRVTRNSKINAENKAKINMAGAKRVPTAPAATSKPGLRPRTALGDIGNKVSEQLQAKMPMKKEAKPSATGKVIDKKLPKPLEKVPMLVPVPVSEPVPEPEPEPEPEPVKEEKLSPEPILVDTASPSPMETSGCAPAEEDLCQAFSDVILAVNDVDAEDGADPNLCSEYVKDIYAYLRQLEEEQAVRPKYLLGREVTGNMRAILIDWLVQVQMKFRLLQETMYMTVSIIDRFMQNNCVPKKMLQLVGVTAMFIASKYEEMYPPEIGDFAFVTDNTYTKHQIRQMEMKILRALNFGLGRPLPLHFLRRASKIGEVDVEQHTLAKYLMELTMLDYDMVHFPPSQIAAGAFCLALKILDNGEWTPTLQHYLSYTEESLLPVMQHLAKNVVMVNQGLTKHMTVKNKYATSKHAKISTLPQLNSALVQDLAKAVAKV

Mus musculus [12] = experiment: In vivo inhibition of Cdc7-mediated MCM2 phosphorylation at Ser53 in tumor of NCR/nude mouse xenografted with human HCT116 cells at 100 mg/kg, po; assay type: functional, organism-based; design: dose 100 mg/kg; details: HCT-116, TDE = time-dependent effect; method in brief: as §2
[13] = Clearance in rat at 2 mg/kg, iv and 2 mg/kg, po; assay type: ADME, organism-based; details: in vivo
Mus musculus [14] = experiment: In vivo inhibition of Cdc7 in tumor of NCR/nude mouse xenografted with human HCT116 cells assessed as remaining Ser53 phosphorylated MCM2 level at 100 mg/kg, po measured at 6 hrs relative to control; assay type: functional, HCT-116; method in brief: as §2
Plasma [15] = experiment: Unbound plasma concentration in NCR/nude mouse xenografted with human HCT116 cells at 100 mg/kg, po measured at 6 hrs by LC-MS analysis; assay type: ADME, organism-based, HCT-116; design: dose 100 mg/kg, route oral; details: in vivo; method in brief: as §1
[16] = Solubility of the compound in simulated intestinal fluid; assay type: ADME
CDK9/cyclin T1 = CDK9/cyclin T1 (Homo sapiens, UniProt P50750); experiment: Inhibition of CDK9/cyclin T1 (unknown origin) using 4eBP1 ULight peptide as substrate by HTRF assay; assay type: protein-complex assay
Sequence of CDK9/cyclin T1 (O60563 whole entry): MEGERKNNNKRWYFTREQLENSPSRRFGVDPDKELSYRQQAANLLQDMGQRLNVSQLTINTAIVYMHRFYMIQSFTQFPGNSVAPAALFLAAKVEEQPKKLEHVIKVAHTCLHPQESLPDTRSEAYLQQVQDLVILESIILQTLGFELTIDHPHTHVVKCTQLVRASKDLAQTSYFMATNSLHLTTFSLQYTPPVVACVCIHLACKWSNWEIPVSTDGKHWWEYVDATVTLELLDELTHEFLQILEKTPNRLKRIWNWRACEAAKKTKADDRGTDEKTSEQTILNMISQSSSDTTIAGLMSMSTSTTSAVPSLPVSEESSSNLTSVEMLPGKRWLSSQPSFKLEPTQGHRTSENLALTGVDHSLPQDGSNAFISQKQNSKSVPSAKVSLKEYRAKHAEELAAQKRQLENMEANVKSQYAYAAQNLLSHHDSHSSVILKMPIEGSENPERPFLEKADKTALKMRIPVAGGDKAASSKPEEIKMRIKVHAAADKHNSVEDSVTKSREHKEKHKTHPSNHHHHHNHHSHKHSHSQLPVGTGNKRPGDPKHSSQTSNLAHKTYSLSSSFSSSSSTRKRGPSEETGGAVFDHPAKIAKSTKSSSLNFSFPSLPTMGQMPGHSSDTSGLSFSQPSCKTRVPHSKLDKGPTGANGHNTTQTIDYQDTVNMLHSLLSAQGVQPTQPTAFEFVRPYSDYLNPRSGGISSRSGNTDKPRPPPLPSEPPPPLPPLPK
Sequence of CDK9/cyclin T1 (P50750 whole entry): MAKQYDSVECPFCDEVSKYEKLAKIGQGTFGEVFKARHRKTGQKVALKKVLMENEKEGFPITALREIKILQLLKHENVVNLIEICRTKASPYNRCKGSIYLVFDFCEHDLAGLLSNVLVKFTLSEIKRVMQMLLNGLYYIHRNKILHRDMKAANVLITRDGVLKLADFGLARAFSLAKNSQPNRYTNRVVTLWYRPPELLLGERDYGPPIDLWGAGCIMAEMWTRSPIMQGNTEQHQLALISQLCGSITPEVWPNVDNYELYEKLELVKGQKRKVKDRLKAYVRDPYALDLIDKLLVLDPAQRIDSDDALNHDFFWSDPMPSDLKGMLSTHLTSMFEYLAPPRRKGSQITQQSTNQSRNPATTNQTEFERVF

Homo sapiens = organism: Homo sapiens; experiment: Selectivity ratio of IC50 for CDK2/cyclin E (unknown origin) to IC50 for Cdc7/Dbf4 (unknown origin)
Hepatocyte = experiment: Drug metabolism in rat hepatocytes assessed as GSH adduct level; assay type: ADME, cell-based
[17] = Clearance in rat at 2 mg/kg, iv and 5 mg/kg, po; assay type: ADME, organism-based; details: in vivo
[18] = Oral bioavailability rat in 5 mg/kg; assay type: ADME, organism-based; details: in vivo
[19] = Volume of distribution at steady state in rat at 2 mg/kg, iv and 5 mg/kg, po; assay type: ADME, organism-based; details: in vivo, read-out: Vdss
[20] = Mean residence time in rat at 2 mg/kg, iv and 5 mg/kg, po; assay type: ADME, organism-based; details: in vivo

Row | SMILES | microsomal CLint [1] [µL/min/mg] | IC50 [2] [nM] | IC50 [3] [nM] | IC50 [4] [nM] | microsomal CLint [5] [µL/min/mg] | also measured
1 | c1ccc(CNc2nnc(-c3ccc4[nH]ncc4c3)o2)cc1 | 402 | 730 | 20 | 170 | 98 | 
2 | CC[C@@H](Nc1nnc(-c2c[nH]c3ncccc23)o1)c1ccccc1 | 29 | 150 | 4 | 1700 | 70 | 
3 | Fc1cnccc1[C@H](Nc1nnc(-c2c[nH]c3ncccc23)o1)C1CC1 | 45 | 60 | 1.8 | 1900 | 27 | IC50 (HCT-116): 5700 nM; MRT [6]: 1.4 h; Cp(f) (Plasma [7]): 450 nM; Remaining Ser53 phospho-MCM2 vs control (Mus musculus [8]): 24%; bioavailability [9]: 14%; Vd [10]: 6.1 L/kg; IC50 [11]: > 50000 nM; Activity (Mus musculus [12]): tde; clearance [13]: 75 mL/min/kg; Remaining phospho-MCM2 (% of control) (Mus musculus [14]): 62%; Cp(f) (Plasma [15]): 2000 nM; solubility [16]: 200 µg/mL (≈ 571 µM); IC50 (CDK9/cyclin T1): 940 nM
4 | Fc1cccc(CNc2nnc(-c3c[nH]c4ncccc34)o2)c1 | 71 | 580 | 10 | 61 | 54 | Ratio IC50 (Homo sapiens): 6
5 | C[C@@H](Nc1nnc(-c2c[nH]c3ncccc23)o1)c1ccccc1 | 25 | 370 | 32 | 310 | 64 | Drug metabolism (Hepatocyte): Active
6 | c1ccc(CNc2nnc(-c3c[nH]c4ncccc34)o2)nc1 | 14 | 13000 | 170 | 2500 | < 14 | 
7 | c1cncc(CNc2nnc(-c3c[nH]c4ncccc34)o2)c1 | 30 | 7100 | 190 | 610 | < 14 | 
8 | O=c1[nH]c2ccc(-c3nnc(NCc4ccccc4)o3)cc2o1 | 30 | > 50000 | 590 | 47000 | 69 | 
9 | c1ccc(CNc2nnc(-c3nc4ccncc4s3)o2)cc1 | 66 | > 50000 | 2300 | 19000 | 23 | 
10 | Fc1ccccc1[C@H](Nc1nnc(-c2c[nH]c3ncncc23)o1)C1CC1 | 34 | 130 | 1.5 | 750 | < 14 | IC50 [11]: > 50000 nM; IC50 (CDK9/cyclin T1): 880 nM
11 | Fc1cc2cc(-c3nnc(NCc4ccccc4)o3)ccc2cn1 | 56 | 3200 | 10 | 6800 | 49 | 
12 | Fc1ccccc1[C@H](Nc1nnc(-c2c[nH]c3ncccc23)o1)C1CC1 | 63 | 20 | 0.85 | 240 | 59 | IC50 (HCT-116): 880 nM; Cp(f) (Plasma [7]): 60 nM; clearance [17]: 33.3 mL/min/kg; Remaining Ser53 phospho-MCM2 vs control (Mus musculus [8]): 46%; bioavailability [18]: 35%; Vd [19]: 5.3 L/kg; IC50 [11]: 1600 nM; MRT [20]: 2.7 h; Remaining phospho-MCM2 (% of control) (Mus musculus [14]): 38%; Cp(f) (Plasma [15]): 150 nM; solubility [16]: 5 µg/mL (≈ 14.3 µM); IC50 (CDK9/cyclin T1): 31 nM
13 | Fc1ccc(CNc2nnc(-c3c[nH]c4ncccc34)o2)cc1 | 58 | 690 | 25 | 98 | 47 | Ratio IC50 (Homo sapiens): 4
